Calls of active or inactive are those of the source.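 The calls were made as follows: active = viability loss with dose, its half-maximal concentration at most ten times the top valid tested dose; inconclusive = flat viability loss of 30 to 70 percent, or poor fit; inactive = the rest.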
How the values were obtained:
[1] = cytotoxicity in BJeH fibroblasts, dose response, counter-screen for Ras selective lethality project, BJeH cells, dry powder, set 2 (AID 493051); settings: BJeH fibroblast viability, Alamar Blue fluorescence, 48 h
How it was run: (§1)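 system = hTERT-immortalized BJ fibroblasts (BJeH) | signal = Alamar Blue fluorescence (544 nm ex, 590 nm em) | schedule = 48 h compound treatment at 37 °C, ~16 h dye incubation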

[2] = tested on: BJeH fibroblast viability, Alamar Blue fluorescence, 48 h; experiment: as above
How it was run: as §1

Structure (SMILES) | activity change, negative = viability loss ([1]; at 48 µM (top of the series)) | AC50 [2] [µM] | further results
Cc1onc(C(=O)NCc2ccc(F)cc2)c1[N+](=O)[O-] |  |  | activity change, negative = viability loss ([1]; at 68 µM (top of the series)): 13.9% (inactive)
Cc1onc(C(=O)N2CCN(Cc3ccccc3)CC2)c1[N+](=O)[O-] |  |  | activity change, negative = viability loss ([1]; at 68 µM (top of the series)): 7.25% (inactive)
Cc1onc(C(=O)N2CCN(C(c3ccncc3)c3ccncc3)CC2)c1[N+](=O)[O-] | 4.32% (inactive) |  | 
Cc1ccc(C(=O)N2CCN(C(c3ccccc3)c3ccccc3)CC2)c([N+](=O)[O-])c1 | 19.4% (inactive) |  | 
Cc1onc(C(=O)N2CCOCC2)c1[N+](=O)[O-] |  |  | activity change, negative = viability loss ([1]; at 68 µM (top of the series)): 10.9% (inactive)
Cc1onc(C(=O)NCCNC(c2ccccc2)c2ccccc2)c1[N+](=O)[O-] | -6.54% (inactive) |  | 
Cc1onc(C(=O)N2CCN(C(c3ccccc3)c3ccc(Cl)cc3)CC2)c1[N+](=O)[O-] (stereo not given) |  | 0.958 | 
Cc1onc(C(=O)N2CCCN(C(c3ccccc3)c3ccccc3)CC2)c1[N+](=O)[O-] |  | 5.13 | 
Cc1onc(C(=O)N2CCN(C(c3ccccc3)c3ccccc3)CC2)c1[N+](=O)[O-] |  | 7.89 | 
Cc1onc(C(=O)N2CCN(C(c3ccccc3)c3ccccc3)CC2)c1Br | 22.7% (inactive) |  | 
O=C(c1ccc([N+](=O)[O-])o1)N1CCCN(C(c2ccccc2)c2ccccc2)CC1 |  | 63.2 | 
COc1ccc(C(c2ccc(OC)cc2)N2CCN(C(=O)c3noc(C)c3[N+](=O)[O-])CC2)cc1 |  | 9.36 | 
COc1ccccc1N1CCN(C(=O)c2noc(C)c2[N+](=O)[O-])CC1 |  |  | activity change, negative = viability loss ([1]; at 68 µM (top of the series)): 10.7% (inactive)
O=C(c1noc2ccccc12)N1CCN(C(c2ccccc2)c2ccccc2)CC1 | 27.9% (inactive) |  | 
O=[N+]([O-])c1ccc(CN2CCN(C(c3ccccc3)c3ccccc3)CC2)o1 | -9.67% (inactive) |  | 
Cc1onc(C(=O)N2CCN(C(c3ccc(Cl)cc3)c3ccc(Cl)cc3)CC2)c1[N+](=O)[O-] |  | 0.628 | 
Cc1cc(C(=O)N2CCN(Cc3ccccc3)CC2)no1 |  |  | activity change, negative = viability loss ([1]; at 68 µM (top of the series)): 3.96% (inactive)
CCOC(=O)N1CCN(C(=O)c2noc(C)c2[N+](=O)[O-])CC1 |  |  | activity change, negative = viability loss ([1]; at 68 µM (top of the series)): 7.91% (inactive)
Cc1onc(C(=O)N2CCN(C(c3ccccc3)c3ccccc3)CC2)c1N | 5.64% (inactive) |  | 
O=C(c1ccc([N+](=O)[O-])o1)N1CCN(C(c2ccccc2)c2ccccc2)CC1 |  | 17.7 | 
Cc1onc(C(=O)N2CCN(C(c3ccccc3)c3ccccc3)CC2)c1C | 46.9% (inactive) |  | 
CC(C)c1onc(C(=O)N2CCN(C(c3ccccc3)c3ccccc3)CC2)c1[N+](=O)[O-] | 18.4% (inactive) |  | 
Cc1onc(C(=O)N2CCN(C(c3ccc(F)cc3)c3ccc(F)cc3)CC2)c1[N+](=O)[O-] |  | 1.49 | 
Cc1onc(C(=O)N2CCN(C(c3ccccc3)c3ccccc3)CC2)c1NS(C)(=O)=O | 8.49% (inactive) |  | 
O=C(NCCNC(c1ccccc1)c1ccccc1)c1ccc([N+](=O)[O-])o1 |  | 3.33 | 
O=C(c1ccc([N+](=O)[O-])o1)N1CCN(C(c2ccc(F)cc2)c2ccc(F)cc2)CC1 |  | 11.8 | 
COc1ccc(C(c2ccc(OC)cc2)N2CCN(C(=O)c3ccc([N+](=O)[O-])o3)CC2)cc1 |  | 6.29 | 
CC(=O)Nc1c(C(=O)N2CCN(C(c3ccccc3)c3ccccc3)CC2)noc1C | 15.6% (inactive) |  | 
Cc1onc(C(=O)N2CCN(C(c3ccccn3)c3ccccn3)CC2)c1[N+](=O)[O-] | -5.34% (inactive) |  | 
Cc1oc(C)c(C(=O)N2CCN(C(c3ccccc3)c3ccccc3)CC2)c1C | 49.1% (inactive) |  | 

From PubChem BioAssay AID493051 (Broad Institute, 2011)
